Data from ChEMBL document CHEMBL3124863, “Structural modifications of neuroprotective anti-Parkinsonian (-)-N6-(2-(4-(biphenyl-4-yl)piperazin-1-yl)-ethyl)-N6-propyl-4,5,6,7-tetrahydrobenzo[d]thiazole-2,6-diamine (D-264): an effort toward the improvement of in vivo efficacy of the parent molecule” (J Med Chem, 2014).
Active and inactive are the calls of the source. The calls are words filed in the database; no cut-off is given here.

Tests used:
[1] = target: D(3) dopamine receptor (Rattus norvegicus, UniProt P19020); experiment: Displacement of [3H]spiroperidol from rat dopamine D3 receptor expressed in HEK293 cells; format: cell-based
D(3) dopamine receptor (Rattus norvegicus, UniProt P19020), sequence (P19020 whole entry): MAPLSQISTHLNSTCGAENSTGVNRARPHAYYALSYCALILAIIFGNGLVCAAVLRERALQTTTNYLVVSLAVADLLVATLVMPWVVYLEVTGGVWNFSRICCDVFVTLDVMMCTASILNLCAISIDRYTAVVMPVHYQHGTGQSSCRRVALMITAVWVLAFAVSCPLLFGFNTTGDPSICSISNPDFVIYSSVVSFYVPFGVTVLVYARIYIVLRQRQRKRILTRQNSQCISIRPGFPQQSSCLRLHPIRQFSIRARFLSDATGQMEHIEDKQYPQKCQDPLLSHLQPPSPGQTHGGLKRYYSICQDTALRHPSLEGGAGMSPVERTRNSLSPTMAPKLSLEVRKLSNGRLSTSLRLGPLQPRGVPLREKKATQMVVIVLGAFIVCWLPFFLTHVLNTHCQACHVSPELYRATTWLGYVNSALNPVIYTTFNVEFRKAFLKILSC
In short: (§1)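 Inhibition of [3H]spiroperidol (16.2 Ci/mmol) binding to rat D2 or D3 receptors expressed in HEK-293 cells. Buffer contains 0.9% NaCl; "high [radioligand]" protocol. IC50 converted to Ki by Cheng–Prusoff. Means ± SEM of 3–6 experiments, each in triplicate.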

[2] = target: D(2) dopamine receptor (Rattus norvegicus, UniProt P61169); experiment: Displacement of [3H]spiroperidol from rat dopamine D2L receptor expressed in HEK293 cells; format: cell-based; in short: as §1
D(2) dopamine receptor (Rattus norvegicus, UniProt P61169), sequence (P61169 whole entry): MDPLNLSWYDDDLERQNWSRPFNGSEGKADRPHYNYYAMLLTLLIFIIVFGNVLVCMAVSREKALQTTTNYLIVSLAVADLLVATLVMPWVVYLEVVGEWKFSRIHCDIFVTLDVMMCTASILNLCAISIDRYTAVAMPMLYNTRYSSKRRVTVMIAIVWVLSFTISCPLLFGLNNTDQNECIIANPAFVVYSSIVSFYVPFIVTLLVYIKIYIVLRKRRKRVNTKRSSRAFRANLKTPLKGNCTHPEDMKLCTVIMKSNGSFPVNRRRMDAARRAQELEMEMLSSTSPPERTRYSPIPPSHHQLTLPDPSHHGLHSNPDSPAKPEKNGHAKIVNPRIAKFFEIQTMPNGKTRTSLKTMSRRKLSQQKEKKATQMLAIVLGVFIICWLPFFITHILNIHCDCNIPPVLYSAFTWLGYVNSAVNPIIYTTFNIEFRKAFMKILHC

[3] = organism: Rattus norvegicus; experiment: Selectivity ratio of Ki for rat dopamine D2L receptor to Ki for rat dopamine D3 receptor; in short: as §1
[4] = organism: Homo sapiens; experiment: Selectivity ratio of EC50 for human dopamine D2 receptor to EC50 for human dopamine D3 receptor
[5] = tested on: Rattus norvegicus; experiment: Antiparkinsonian activity in 6-OHDA-lesioned ip dosed Sprague-Dawley rat assessed as stimulation of rotational activity measured up to 12 hrs; format: functional, organism-based
In short: (§2)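 Male Sprague–Dawley rats (290–320 g) with a left medial forebrain bundle 6-OHDA lesion, confirmed by apomorphine challenge. Drug given i.p. in water/saline; vehicle controls. Contralateral (clockwise) rotations counted in a rotometry harness chamber in 30-min bins over up to 12 h. Doses 5 or 10 μmol/kg. Mean ± SEM of 3–4 rats; ANOVA with Dunnett's test.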

[6] = tested on: Rattus norvegicus; experiment: Antiparkinsonian activity in 6-OHDA-lesioned Sprague-Dawley rat assessed as stimulation of rotational activity at 6.56 mg/kg, ip measured for 10 hrs; format: functional, organism-based; design: dose 6.56 mg/kg; in short: as §2
[7] = target: T1, D(2) dopamine receptor (Homo sapiens, UniProt P14416); experiment: Agonist activity at human dopamine D2 receptor expressed in CHO cells assessed as stimulation of [35S]GTPgammaS binding relative to dopamine
T1 sequence (P14416 whole entry): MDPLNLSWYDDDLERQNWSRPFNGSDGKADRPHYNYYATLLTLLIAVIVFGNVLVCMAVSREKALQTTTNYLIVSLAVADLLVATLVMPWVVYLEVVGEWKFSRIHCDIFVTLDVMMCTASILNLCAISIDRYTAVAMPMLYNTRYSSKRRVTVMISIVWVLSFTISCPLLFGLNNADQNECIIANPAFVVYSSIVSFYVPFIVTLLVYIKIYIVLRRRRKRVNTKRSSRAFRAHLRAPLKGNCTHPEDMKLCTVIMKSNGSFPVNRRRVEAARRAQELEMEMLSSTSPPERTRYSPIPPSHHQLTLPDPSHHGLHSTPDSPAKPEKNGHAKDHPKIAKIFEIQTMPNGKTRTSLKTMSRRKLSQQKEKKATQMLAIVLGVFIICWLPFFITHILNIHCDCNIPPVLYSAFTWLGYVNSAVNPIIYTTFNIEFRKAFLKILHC

[8] = tested on: MN9D; experiment: Neuroprotective activity in mouse MN9D cells assessed as protection against MPP+-induced toxicity at 0.001 to 20 uM pretreated for 1 hr followed by MPP+-challenge measured after 24 hrs by MTT assay; format: functional, cell-based
In short: (§3)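 MN9D mouse dopaminergic hybridoma cells seeded at 1 × 10^4 per well on poly-L-lysine and equilibrated 40 h. Pretreated 1 h with compound (0.001–20 μM), then cotreated with 100 μM MPP+ for 24 h at 37 °C. Viability by MTT (0.5 mg/mL final, 3 h), formazan in DMSO/methanol, A570–A690. Means ± SD of three experiments in 4–6 replicates; ANOVA with Tukey's test.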

[9] = target: D(3) dopamine receptor (Homo sapiens, UniProt P35462); experiment: Agonist activity at human dopamine D3 receptor expressed in CHO cells assessed as stimulation of [35S]GTPgammaS binding; format: functional, cell-based
D(3) dopamine receptor (Homo sapiens, UniProt P35462), sequence (P35462 whole entry): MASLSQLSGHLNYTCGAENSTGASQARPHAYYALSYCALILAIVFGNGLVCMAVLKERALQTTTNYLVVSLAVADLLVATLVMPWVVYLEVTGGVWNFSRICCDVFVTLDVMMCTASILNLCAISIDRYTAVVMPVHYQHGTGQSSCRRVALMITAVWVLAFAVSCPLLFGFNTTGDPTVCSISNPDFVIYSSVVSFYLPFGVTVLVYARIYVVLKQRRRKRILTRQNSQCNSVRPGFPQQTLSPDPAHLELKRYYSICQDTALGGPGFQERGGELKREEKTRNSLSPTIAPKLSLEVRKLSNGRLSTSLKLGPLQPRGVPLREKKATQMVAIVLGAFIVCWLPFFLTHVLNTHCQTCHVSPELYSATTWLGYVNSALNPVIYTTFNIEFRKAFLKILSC

[10] = tested on: Rattus norvegicus; experiment: Antiparkinsonian activity in 6-OHDA-lesioned Sprague-Dawley rat assessed as stimulation of rotational activity measured as time required to reach peak effect at 6.56 mg/kg, ip; format: functional; settings: route intraperitoneal; in short: as §2
[11] = tested on: Rattus norvegicus; experiment: Antiparkinsonian activity in Sprague-Dawley rat assessed as reversal of reserpine-induced akinesia at 5 umol/kg, ip administered in deionized water measured up to 400 mins; format: functional, organism-based
In short: (§4)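 Male Sprague–Dawley rats (220–225 g) given reserpine 5 mg/kg s.c. 18 h before test drug. After 1 h acclimatization, drug given at 5 μmol/kg (i.p., or s.c. for ropinirole). Horizontal activity counted by infrared beam breaks for 6 h in 30-min intervals, compared with reserpine controls. n = 4; ANOVA with Dunnett's test.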

[12] = target: T1, D(2) dopamine receptor; experiment: Agonist activity at human dopamine D2 receptor expressed in CHO cells assessed as stimulation of [35S]GTPgammaS binding
[13] = tested on: Rattus norvegicus; experiment: Antiparkinsonian activity in 6-OHDA-lesioned Sprague-Dawley rat assessed as stimulation of rotational activity at 3.28 mg/kg, ip measured for 7 hrs; format: functional, organism-based; design: dose 3.28 mg/kg; in short: as §2
[14] = tested on: Radical scavenging activity; experiment: Antioxidant activity assessed as inhibition of DPPH free radical scavenging activity; format: functional
In short: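 Compounds in methanol (20–250 μM solutions) mixed 1:1 with 200 μM methanolic DPPH. Shaken 25 min at 30 °C, absorbance read at 517 nm. Methanol-only wells used for background; ascorbic acid as standard. % scavenging = (control A − sample A)/control A × 100.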

[15] = tested on: Rattus norvegicus; experiment: Antiparkinsonian activity in 6-OHDA-lesioned Sprague-Dawley rat assessed as stimulation of rotational activity at 10 umol/kg measured up to 12 hrs; format: functional, organism-based; in short: as §2
[16] = tested on: Rattus norvegicus; experiment: Antiparkinsonian activity in Sprague-Dawley rat assessed as reversal of reserpine-induced akinesia at 5 umol/kg, sc administered in deionized water measured up to 400 mins; format: functional, organism-based; in short: as §4
[17] = tested on: Rattus norvegicus; experiment: Antiparkinsonian activity in 6-OHDA-lesioned Sprague-Dawley rat assessed as stimulation of rotational activity at 2.5 umol/kg measured for 5 hrs in presence of haloperidol; format: functional, organism-based
[18] = tested on: MN9D; experiment: Neuroprotective activity in mouse MN9D cells assessed as protection against MPP+-induced toxicity pretreated for 1 hr followed by MPP+-challenge measured after 24 hrs by MTT assay; format: functional, cell-based; in short: as §3
[19] = tested on: Rattus norvegicus; experiment: Antiparkinsonian activity in Sprague-Dawley rat assessed as reversal of reserpine-induced akinesia at 5 umol/kg, ip administered in 10% beta-hydroxy cyclodextrin solution measured up to 400 mins; format: functional, organism-based; in short: as §4
[20] = tested on: Rattus norvegicus; experiment: Antiparkinsonian activity in 6-OHDA-lesioned Sprague-Dawley rat assessed as stimulation of rotational activity at 9.28 mg/kg, ip measured for 10 hrs; format: functional, organism-based; design: dose 9.28 mg/kg; in short: as §2
[21] = target: T1, D(2) dopamine receptor; experiment: Agonist activity at human dopamine D2 receptor expressed in CHO cells assessed as stimulation of [35S]GTPgammaS binding; format: functional, cell-based
In short: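 [35S]GTPγS (1250 Ci/mmol) binding stimulated in CHO cells expressing human D2. EC50 is the concentration giving half-maximal stimulation. Means ± SEM of 3–6 experiments, each in triplicate.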

[22] = target: T1, D(2) dopamine receptor; experiment: Agonist activity at human dopamine D2 receptor expressed in CHO cells assessed as stimulation of [35S]GTPgammaS binding relative to dopamine; format: functional, cell-based
In short: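 [35S]GTPγS (1250 Ci/mmol) binding stimulated in CHO cells expressing human D2. EC50 is the concentration giving half-maximal stimulation. […] Means ± SEM of 3–6 experiments, each in triplicate.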

[23] = tested on: Rattus norvegicus; experiment: Antiparkinsonian activity in 6-OHDA-lesioned Sprague-Dawley rat assessed as stimulation of rotational activity measured as time required to reach peak effect at 9.28 mg/kg, ip; format: functional; settings: route intraperitoneal; in short: as §2
[24] = tested on: Rattus norvegicus; experiment: Antiparkinsonian activity in 6-OHDA-lesioned Sprague-Dawley rat assessed as stimulation of rotational activity at 4.64 mg/kg, ip measured for 7 hrs; format: functional, organism-based; design: dose 4.64 mg/kg; in short: as §2

In the case of `CCCN(CCN1CCN(C(=O)c2ccc(-c3ccccc3)cc2)CC1)C1CCc2nc(N)sc2C1` (racemic), the Ki [1] is reported as 9.58 nM, the Ki [2] is reported as 1670 nM and the Ratio Ki [3] is reported as 174.
In the case of `CCCN(CCN1CCN(c2ccc(-c3cccc(OC)c3)cc2)CC1)[C@H]1CCc2nc(N)sc2C1`, the Ratio EC50 [4] is reported as 10.8, the Activity [5] is reported as “Dose-dependent effect” and the Activity [6] is reported as “Active”. It also gave a Ki [1] of 2.33 nM, a Ki [2] of 343 nM and an Emax [7] of 105%. The Activity [8] was “inactive”, the EC50 [9] was 3.42 nM and the Time [10] was 7.5 h. For the same molecule, the Activity [11] was “Active”, the EC50 [12] was 36.8 nM and the Ratio Ki [3] was 147. For the same molecule, the Activity [13] was “Active” and the inhibition [14] was “Dose-dependent effect”.
`O=C1O[C@H]([C@@H](O)CO)C(O)=C1O` was tested, and the inhibition [14] was “Dose-dependent effect”.
`CCCN(CCN1CCN(c2ccc(-c3cccc(O)c3)cc2)CC1)[C@@H]1CCc2nc(N)sc2C1` gave a Ki [1] of 19.7 nM, a Ki [2] of 1510 nM and a Ratio Ki [3] of 76.
Work on `CCCN(CCN1CCN(c2ccc(-c3cccc(O)c3)cc2)CC1)[C@H]1CCc2c(O)cccc2C1` yielded a Ki [1] of 0.77 nM, a Ki [2] of 27.8 nM and a Ratio Ki [3] of 36. The inhibition [14] was “Dose-dependent effect”.
`CCCN(CCN1CCN(c2ccc(-c3cccc(O)c3)cc2)CC1)C1CCc2nc(N)sc2C1` (racemic) was tested, and the Ki [1] was 1.2 nM, the Ki [2] was 347 nM and the Ratio Ki [3] was 289.
`CCCN(CCN1CCN(c2ccc(-c3ccccc3)cc2)CC1)C1CCc2nc(N)ncc2C1` (racemic) was tested, and the Ki [1] was 3.65 nM, the Ki [2] was 735 nM and the Ratio Ki [3] was 201.
Molecule `CCCN(CCN1CCN(c2ccc(-c3ccc(OC)cc3)cc2)CC1)C1CCc2nc(N)sc2C1` (racemic) has a Ki [1] of 1.41 nM, a Ki [2] of 213 nM and a Ratio Ki [3] of 151.
Molecule `CCCN(CCN1CCN(c2ccc(-c3cccc(OC)c3)cc2)CC1)C1CCc2nc(N)sc2C1` (racemic) has a Ki [1] of 2.11 nM, a Ki [2] of 464 nM and a Ratio Ki [3] of 220.
`CCCN(CCN1CCN(c2ccc(-c3ccccc3OC)cc2)CC1)C1CCc2nc(N)sc2C1` (racemic) gave a Ki [1] of 3.57 nM, a Ki [2] of 274 nM and a Ratio Ki [3] of 78.
For `CCCN(CCC)CCc1cccc2c1CC(=O)N2`, the Activity [15] was “Active”, the inhibition [14] was “Dose-dependent effect” and the Activity [16] was “Active”.
`CCCN(CCN1CCN(c2ccc(-c3ccccc3)cc2)CC1)[C@H]1CCc2nc(N)sc2C1` was tested, and the Activity [17] was “inactive”, the Activity [18] was “Dose-dependent effect” and the Activity [11] was “inactive”. The Activity [19] was “Active” and the inhibition [14] was “Dose-dependent effect”.
`CCCN(CCN1CCN(c2ccc(-c3cccc(O)c3)cc2)CC1)C1CCc2nc(N)ncc2C1` (racemic) showed a Ki [1] of 67 nM, a Ki [2] of 13100 nM and a Ratio Ki [3] of 196.
For `CCCN(CCN1CCN(c2ccc(-c3cccc(O)c3)cc2)CC1)[C@H]1CCc2nc(N)sc2C1`, the Ratio EC50 [4] was 159, the Activity [5] was “Dose-dependent effect” and the Activity [20] was “Active”. The Ki [1] was 1.73 nM, the EC50 [21] was 15.9 nM and the Ki [2] was 369 nM. For the same molecule, the Emax [22] was 116%, the Activity [18] was “Dose-dependent effect” and the Time [23] was 7.5 h. For the same molecule, the EC50 [9] was 0.1 nM, the Activity [11] was “Active” and the Ratio Ki [3] was 213. For the same molecule, the Activity [24] was “Active” and the inhibition [14] was “Dose-dependent effect”.
Molecule `CCCN(CCN1CCN(c2ccc(-c3ccccc3O)cc2)CC1)C1CCc2nc(N)sc2C1` (racemic) has a Ki [1] of 1.8 nM, a Ki [2] of 208 nM and a Ratio Ki [3] of 115.
Work on `CCCN(CCCCN1CCN(c2ccc(-c3cccc(O)c3)cc2)CC1)C1CCc2nc(N)sc2C1` (racemic) yielded a Ki [1] of 9.43 nM, a Ki [2] of 567 nM and a Ratio Ki [3] of 60.
In the case of `CCCN(CCN1CCN(c2ccc(-c3ccc(O)cc3)cc2)CC1)C1CCc2nc(N)sc2C1` (racemic), the Ki [1] is reported as 1.17 nM, the Ki [2] is reported as 230 nM and the Ratio Ki [3] is reported as 196.
In the case of `CCCN(CCN1CCN(c2ccc(-c3ccccc3)cc2O)CC1)C1CCc2nc(N)sc2C1` (racemic), the Ki [1] is reported as 2.35 nM, the Ki [2] is reported as 70.6 nM and the Ratio Ki [3] is reported as 30.
